In one assay the test system is Enterococcus faecalis. In words: Antibacterial activity against Enterococcus faecalis ATCC 10541. It counts as functional. The procedure, abridged:
(§1)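 24 h growth-inhibition (MIC) assay. Final test concentration range was 50−3.13 μg/mL or 2.0−0.05 μg/mL depending on compound. Cefotaxime sodium served as positive control. Each experiment was repeated three times.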

The subject of another assay is Staphylococcus aureus. In words: Antibacterial activity against Staphylococcus aureus […]. It counts as functional. The procedure, abridged: as §1
For the next assay, the system named is Salmonella typhimurium. As to the kind of experiment: Antibacterial activity against Salmonella typhimurium ATCC 6539. It counts as functional, Salmonella enterica subsp. enterica serovar Typhimurium. The conditions noted are these: Salmonella enterica. The procedure, abridged:
as §1

In the next assay the test system is Escherichia coli. As to the kind of experiment: Antibacterial activity against Escherichia coli ATCC 11775. It counts as functional. To be noted: DSM 30083 = JCM 1649 = ATCC 11775. In short, it runs like this: as §1
Assay [1] concerns the target T1, Pancreatic triacylglycerol lipase (Sus scrofa, UniProt P00591).
T1 sequence (P00591 whole entry): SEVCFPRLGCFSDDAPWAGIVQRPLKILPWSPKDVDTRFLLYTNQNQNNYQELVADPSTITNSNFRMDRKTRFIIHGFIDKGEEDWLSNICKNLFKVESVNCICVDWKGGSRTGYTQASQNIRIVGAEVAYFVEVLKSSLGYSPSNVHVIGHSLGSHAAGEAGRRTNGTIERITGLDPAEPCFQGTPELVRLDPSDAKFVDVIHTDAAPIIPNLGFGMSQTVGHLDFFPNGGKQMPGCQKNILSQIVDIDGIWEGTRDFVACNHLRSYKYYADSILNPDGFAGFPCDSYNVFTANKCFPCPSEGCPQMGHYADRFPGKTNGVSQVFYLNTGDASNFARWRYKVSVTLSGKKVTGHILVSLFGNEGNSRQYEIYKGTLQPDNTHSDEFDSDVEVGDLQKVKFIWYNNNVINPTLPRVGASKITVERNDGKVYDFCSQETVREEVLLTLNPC
As to the kind of experiment: Inhibition of porcine pancreatic lipase using p-NPB as substrate pretreated for 15 mins followed by substrate addition measured after 15 mins by spectrophometric method.

From ChEMBL document CHEMBL4251723, “Antibacterial Dimeric Acylphloroglucinols from Hypericum japonicum” (J Nat Prod, 2018) come the findings set out here.

Each structure is given as a SMILES string. ≈ marks a conversion by molar mass, not a printed value.

Turning to `CCC(C)C(=O)C1=C(O)C(C)(C)C(O)=C(Cc2c(O)cc(OCC=C(C)C)c(C(=O)c3ccccc3)c2O)C1=O` (centres undefined), the MIC in the assay on Enterococcus faecalis amounted to 1.8 µM (≈ 0.988 µg/mL); in the assay on Staphylococcus aureus it was 1.8 µM (≈ 0.988 µg/mL); against Salmonella typhimurium it was 0.9 µM (≈ 0.494 µg/mL); against Escherichia coli, 1.8 µM (≈ 0.988 µg/mL).
For the molecule `CC(C)=CCC/C(C)=C/Cc1c(O)c(CC2=C(O)C(C)(C)C(O)=C(C(=O)C(C)C)C2=O)c(O)c(C(=O)C(C)C)c1O`, the minimum inhibitory concentration (MIC) with Enterococcus faecalis was found to be 1.8 µM (≈ 1.02 µg/mL); against Staphylococcus aureus it was 1.8 µM (≈ 1.02 µg/mL); against Salmonella typhimurium it was 1.8 µM (≈ 1.02 µg/mL); with Escherichia coli, 0.9 µM (≈ 0.512 µg/mL).
As to `C=C(CCC=C(C)C)C(O)Cc1c(O)c(CC2=C(O)C(C)(C)C(O)=C(C(=O)C(C)C)C2=O)c(O)c(C(=O)C(C)C)c1O` (centres undefined), the MIC turned out to be 0.9 µM (≈ 0.526 µg/mL) with Enterococcus faecalis, 1.7 µM (≈ 0.994 µg/mL) against Staphylococcus aureus, 0.9 µM (≈ 0.526 µg/mL) against Salmonella typhimurium and 0.9 µM (≈ 0.526 µg/mL) in the assay on Escherichia coli.
`CCC(C)C(=O)C1=C(O)C(C)(C)C(O)=C(Cc2c(O)c(C/C=C(\C)CCC=C(C)C)c(O)c(C(=O)C(C)C)c2O)C1=O` (centres undefined): the minimum inhibitory concentration (MIC) with Enterococcus faecalis was determined as 1.7 µM (≈ 0.991 µg/mL); against Staphylococcus aureus it was 3.4 µM (≈ 1.98 µg/mL); against Salmonella typhimurium, 1.7 µM (≈ 0.991 µg/mL); against Escherichia coli, 0.9 µM (≈ 0.524 µg/mL). The half-maximal inhibitory concentration (IC50) in assay [1] was 8.3 µM.
Turning to `CO/N=C(\C(=O)N[C@@H]1C(=O)N2C(C(=O)O)=C(COC(C)=O)CS[C@H]12)c1csc(N)n1` [CEFOTAXIME SODIUM], the MIC against Enterococcus faecalis stood at 0.4 µM; with Staphylococcus aureus, 3.3 µM; with Salmonella typhimurium, 3.3 µM; in the assay with Escherichia coli, 0.4 µM.
For `C=C(CCC=C(C)C)C(O)Cc1c(O)c(CC2=C(O)C(C)(C)C(O)=C(C(=O)C(C)CC)C2=O)c(O)c(C(=O)C(C)C)c1O` (centres undefined), the MIC is 0.8 µM (≈ 0.479 µg/mL) with Enterococcus faecalis, 3.3 µM (≈ 1.98 µg/mL) against Staphylococcus aureus, 0.8 µM (≈ 0.479 µg/mL) with Salmonella typhimurium and 0.8 µM (≈ 0.479 µg/mL) in the assay on Escherichia coli. Moreover, in assay [1], the IC50 amounted to 14.5 µM.
As for `CC(C)=CCOc1cc(O)c(CC2=C(O)C(C)(C)C(O)=C(C(=O)C(C)C)C2=O)c(O)c1C(=O)c1ccccc1`, the MIC against Enterococcus faecalis worked out at 1.9 µM (≈ 1.02 µg/mL); against Staphylococcus aureus, 1.9 µM (≈ 1.02 µg/mL); with Salmonella typhimurium it was 0.9 µM (≈ 0.481 µg/mL); against Escherichia coli it was 1.9 µM (≈ 1.02 µg/mL).
Consider `CC(C)=CCC[C@]1(C)Oc2c(c(O)c(CC3=C(O)C(C)(C)C(O)=C(C(=O)C(C)C)C3=O)c(O)c2C(=O)C(C)C)C[C@H]1O`, for which the MIC in the assay on Enterococcus faecalis amounted to 10.7 µM (≈ 6.26 µg/mL); against Staphylococcus aureus it was 85.6 µM (≈ 50.1 µg/mL); against Salmonella typhimurium, 5.4 µM (≈ 3.16 µg/mL); with Escherichia coli, 21.4 µM (≈ 12.5 µg/mL).
